What was measured:
Assay type in all cases: cell membranes
[1] = target: T1, Adrenergic receptor alpha-1 (Rattus norvegicus, UniProt P15823+P23944+P43140); test: The concentration required to inhibit [3H]prazosin binding to Alpha-1 adrenergic receptor in rat brain membranes was measured (in vitro)
T1 sequence (P15823 whole entry): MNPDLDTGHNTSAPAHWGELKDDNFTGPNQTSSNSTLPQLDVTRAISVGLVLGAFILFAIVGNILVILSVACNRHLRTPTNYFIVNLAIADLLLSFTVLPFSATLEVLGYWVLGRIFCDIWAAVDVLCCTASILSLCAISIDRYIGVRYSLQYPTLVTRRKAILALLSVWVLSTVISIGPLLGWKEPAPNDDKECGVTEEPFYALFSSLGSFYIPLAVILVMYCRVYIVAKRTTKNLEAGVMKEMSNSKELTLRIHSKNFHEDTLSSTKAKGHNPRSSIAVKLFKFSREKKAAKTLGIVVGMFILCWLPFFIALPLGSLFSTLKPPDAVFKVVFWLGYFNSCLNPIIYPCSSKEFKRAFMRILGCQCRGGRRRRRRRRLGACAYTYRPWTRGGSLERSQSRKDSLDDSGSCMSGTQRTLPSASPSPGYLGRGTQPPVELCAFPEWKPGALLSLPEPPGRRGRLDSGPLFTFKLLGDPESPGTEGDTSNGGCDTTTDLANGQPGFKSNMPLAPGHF
T1 sequence (P23944 whole entry): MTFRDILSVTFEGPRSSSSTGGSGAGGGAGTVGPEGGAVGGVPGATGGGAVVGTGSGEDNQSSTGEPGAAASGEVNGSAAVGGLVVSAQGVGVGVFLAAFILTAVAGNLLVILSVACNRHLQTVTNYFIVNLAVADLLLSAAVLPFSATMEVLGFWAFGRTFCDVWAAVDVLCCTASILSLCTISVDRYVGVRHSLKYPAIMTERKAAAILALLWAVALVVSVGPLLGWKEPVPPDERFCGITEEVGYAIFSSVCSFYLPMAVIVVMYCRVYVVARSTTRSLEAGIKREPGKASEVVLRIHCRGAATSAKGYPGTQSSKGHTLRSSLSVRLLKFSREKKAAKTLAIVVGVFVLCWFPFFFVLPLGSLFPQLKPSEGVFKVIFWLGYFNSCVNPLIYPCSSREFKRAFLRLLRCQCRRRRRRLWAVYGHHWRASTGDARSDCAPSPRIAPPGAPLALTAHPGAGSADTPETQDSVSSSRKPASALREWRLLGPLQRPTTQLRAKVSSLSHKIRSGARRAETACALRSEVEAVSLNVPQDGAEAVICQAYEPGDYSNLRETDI
T1 sequence (P43140 whole entry): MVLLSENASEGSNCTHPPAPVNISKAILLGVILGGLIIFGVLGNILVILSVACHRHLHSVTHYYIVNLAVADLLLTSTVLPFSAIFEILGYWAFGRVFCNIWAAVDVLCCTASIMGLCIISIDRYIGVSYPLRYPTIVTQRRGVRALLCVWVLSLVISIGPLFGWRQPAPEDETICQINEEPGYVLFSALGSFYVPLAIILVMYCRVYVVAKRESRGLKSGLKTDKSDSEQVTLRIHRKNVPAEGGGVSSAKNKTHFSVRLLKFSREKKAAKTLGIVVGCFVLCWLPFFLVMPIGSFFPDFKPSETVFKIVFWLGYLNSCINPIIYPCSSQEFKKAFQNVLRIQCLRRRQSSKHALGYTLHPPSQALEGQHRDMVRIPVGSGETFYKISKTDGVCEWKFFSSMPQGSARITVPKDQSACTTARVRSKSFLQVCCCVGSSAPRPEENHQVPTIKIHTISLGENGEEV

[2] = target: D(2) dopamine receptor (Rattus norvegicus, UniProt P61169); test: The concentration required to inhibit [3H]spiperone binding to dopamine receptor D2 in rat brain membranes (in vitro)
Sequence of D(2) dopamine receptor (P61169 whole entry): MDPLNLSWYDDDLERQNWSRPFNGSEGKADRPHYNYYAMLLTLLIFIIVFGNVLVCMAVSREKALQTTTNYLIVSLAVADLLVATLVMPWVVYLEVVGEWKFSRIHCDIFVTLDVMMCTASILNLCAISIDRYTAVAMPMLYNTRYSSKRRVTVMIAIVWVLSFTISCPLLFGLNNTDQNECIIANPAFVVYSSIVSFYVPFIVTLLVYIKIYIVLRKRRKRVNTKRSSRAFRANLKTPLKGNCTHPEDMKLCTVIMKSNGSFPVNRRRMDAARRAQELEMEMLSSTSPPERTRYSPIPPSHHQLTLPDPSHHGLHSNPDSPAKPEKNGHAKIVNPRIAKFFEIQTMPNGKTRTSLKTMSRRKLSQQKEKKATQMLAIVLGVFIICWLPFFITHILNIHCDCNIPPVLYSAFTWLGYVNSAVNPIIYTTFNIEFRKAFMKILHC
Summary of the method: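 Rat striatal membranes (0.05 mg/mL protein) in Tris-HCl with BSA 2 mg/mL, NaCl, cinanserin 10⁻⁶ M and compound. [3H]spiperone (final 0.05 nM) added after 5 min, incubation continued 40 min. Nonspecific binding from 10⁻⁶ M sulpiride. Filtration and scintillation counting.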

[3] = target: Serotonin 2 (5-HT2) receptor (Rattus norvegicus, UniProt P30994+P08909+P14842); test: The concentration required to inhibit [3H]ketanserin binding to 5-hydroxytryptamine 2 receptor in rat brain membranes (in vitro)
Summary of the method: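 Male Sprague-Dawley rat cortical membranes (0.15 mg/mL protein) in Tris-HCl pH 7.6 with BSA 2 mg/mL. Incubated 15 min at 37 °C with compound and [3H]ketanserin (final 0.4 nM). Nonspecific binding from 10⁻⁶ M methysergide. Filtration and scintillation counting. IC50 by nonlinear regression; mean of at least 2 runs, 6 concentrations in triplicate.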

| Compound | IC50 [1] | IC50 [2] | IC50 [3] |
| --- | --- | --- | --- |
| COc1ccc(N2CCN(CCCN3c4cccc5cccc(c45)S3(=O)=O)CC2)cc1 | > 1 µM | > 1 µM | 0.025 µM |
| O=S1(=O)c2cccc3cccc(c23)N1CCCN1CCN(c2ccc(C(F)(F)F)cc2)CC1 | > 1 µM | > 1 µM | 0.275 µM |
| O=S1(=O)c2cccc3cccc(c23)N1CCCN1CCN(c2ccc(Cl)cc2)CC1 | > 1 µM | > 1 µM | 0.005 µM |
| CN(CCCN1CC=C(c2ccccc2)CC1)S(=O)(=O)c1cccc2ccccc12 |  |  | > 0.1 µM |
| O=S1(=O)c2cccc3cccc(c23)N1CCCN1CCN(c2ccccn2)CC1 | 0.269 µM | > 1 µM | 0.0063 µM |
| O=C1c2cccc3cccc(c23)N1CCCN1CC=C(c2ccccc2)CC1 | 0.58 µM | > 0.1 µM | 0.0098 µM |
| O=S1(=O)c2cccc3cccc(c23)N1CCCN1CCN(c2ncccn2)CC1 | > 1 µM | > 1 µM | 0.032 µM |
| CCOC(=O)c1ccc(N2CCN(CCCN3c4cccc5cccc(c45)S3(=O)=O)CC2)cc1 | > 1 µM | > 1 µM | 0.2 µM |
| O=S1(=O)c2cccc3cccc(c23)N1CCCN1CCN(c2ccc(O)cc2)CC1 | 0.11 µM | 0.508 µM | 0.0003 µM |
| O=S1(=O)c2cccc3cccc(c23)N1CCCN1CCN(c2ccccc2F)CC1 | 0.052 µM | > 1 µM | 0.003 µM |
| O=S1(=O)N=C(N2CCN(CCCN3c4cccc5cccc(c45)S3(=O)=O)CC2)c2ccccc21 | 0.181 µM | > 1 µM | 0.24 µM |
| O=S1(=O)c2cccc3cccc(c23)N1CCCN1CC=C(c2ccccc2)CC1 | 0.192 µM | 1 µM | 0.001 µM |
| O=S1(=O)c2cccc3cccc(c23)N1CCCN1CCC(=C(c2ccc(F)cc2)c2ccc(F)cc2)CC1 | 0.05 µM | 0.603 µM | 0.011 µM |
| O=S1(=O)c2cccc3cccc(c23)N1CCCN1CCN(c2ccccc2)CC1 | 0.141 µM | > 1 µM | 0.0026 µM |
| O=S1(=O)c2cccc3cccc(c23)N1CCCN1CCN(c2ccc(Br)cc2)CC1 | > 1 µM | > 1 µM | 0.007 µM |
| O=S1(=O)c2cccc3cccc(c23)N1CCN1CCN(c2ccc(F)cc2)CC1 | 0.064 µM |  | 0.001 µM |

Source: ChEMBL document CHEMBL1125181, “Naphthosultam derivatives: a new class of potent and selective 5-HT2 antagonists” (J Med Chem, 1991)
